According to ChEMBL document CHEMBL1143482, “Insecticidal anthranilic diamides: a new class of potent ryanodine receptor activators” (2005):
Values after ≈ are worked out from the molar mass of the structure shown.

What was measured:
Type in all cases: functional
Periplaneta americana = test: Ability to release internal calcium stores mediated by ryanodine receptor without activation of voltage-gated calcium channel of cockroach in CMT assay
Method in brief: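 Embryonic Periplaneta americana neurons cultured 7–14 days on glass coverslips, loaded 30 min with Fura-2 AM (2 µM) plus 0.02% pluronic acid in saline (mM: NaCl 190, KCl 3.1, CaCl2 9.0, Tris 10.0, pH 7.2). Ratio imaging, 340/380 nm excitation, 510 nm emission, under perfusion. Caffeine 20 mM given first; only caffeine-responsive cells analysed. Test compounds applied 3 min at multiple rates (n ≥ 11).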

Heliothis virescens = test: Lethal concentration required for 50% mortality in Tobacco budworm
Method in brief: (§1)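 Larvae exposed to multiple test rates, 16 insects per rate. Mortality scored 96 h post-infestation as percent control = (dead/total) × 100. LC50 in ppm, with confidence intervals, from Probit analysis with maximum quasi-likelihood curve fitting.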

Spodoptera frugiperda = test: Lethal concentration required for 50% mortality in Fall armyworm; method in brief: as §1

Structure (SMILES)	CMT (Periplaneta americana)	LC50 (Heliothis virescens)	LC50 (Spodoptera frugiperda)
CC(C)NC(=O)c1cccc(Cl)c1NC(=O)c1cc(C(F)(F)F)nn1-c1ccccc1Cl	0.3 µM	3 µg/mL (≈ 6.18 µM)	0.1 µg/mL (≈ 0.206 µM)
CCNC(=O)c1cccc(C)c1NC(=O)c1ccc(C(F)(F)F)cc1C	–	> 500 µg/mL	32.8 µg/mL (≈ 90 µM)
Cc1cccc(C(=O)NC(C)C)c1NC(=O)c1cc(C(F)(F)F)nn1-c1ncccc1Cl	0.3 µM	0.4 µg/mL (≈ 0.859 µM)	0.1 µg/mL (≈ 0.215 µM)
Cc1cccc(C(=O)NC(C)C)c1NC(=O)c1cc(C(F)(F)F)nn1C	120 µM	130 µg/mL (≈ 353 µM)	29.6 µg/mL (≈ 80.4 µM)
Cc1cccc(C(=O)NC(C)C)c1NC(=O)c1cnc(C(F)(F)F)nc1C(C)C	26.6 µM	42.3 µg/mL (≈ 104 µM)	9.8 µg/mL (≈ 24 µM)
CCc1nc(C(F)(F)F)ncc1C(=O)Nc1c(C)cccc1C(=O)NC(C)C	–	41 µg/mL (≈ 104 µM)	9 µg/mL (≈ 22.8 µM)
CNC(=O)c1cccc(C)c1NC(=O)c1ccc(C(F)(F)F)cc1C	–	> 500 µg/mL	60.1 µg/mL (≈ 172 µM)
CCc1nc(C(F)(F)F)ccc1C(=O)Nc1c(C)cccc1C(=O)NC(C)C	20.6 µM	77.5 µg/mL (≈ 197 µM)	9.7 µg/mL (≈ 24.7 µM)
Cc1cccc(C(=O)NC(C)C)c1NC(=O)c1ccc(C(F)(F)F)nc1C(C)C	–	55.5 µg/mL (≈ 136 µM)	9.6 µg/mL (≈ 23.6 µM)
COC(=O)N(C(=O)N1CO[C@@]2(C(=O)OC)Cc3cc(Cl)ccc3C2=N1)c1ccc(OC(F)(F)F)cc1 [INDOXACARB]	–	1.5 µg/mL (≈ 2.84 µM)	0.5 µg/mL (≈ 0.947 µM)
Cc1cccc(C(=O)NC(C)C)c1NC(=O)c1ccc(C(F)(F)F)nc1C	–	327 µg/mL (≈ 862 µM)	20.7 µg/mL (≈ 54.6 µM)
Cc1cc(C(F)(F)F)ccc1C(=O)Nc1cccc(C)c1C(=O)NC(C)C	–	> 500 µg/mL	77 µg/mL (≈ 203 µM)
Cc1cccc(C(=O)NC(C)C)c1NC(=O)c1cc(C(F)(F)F)nn1-c1ccc(Cl)cc1	–	> 500 µg/mL	> 500 µg/mL
Cc1cc(C(F)(F)F)ccc1C(=O)Nc1c(C)cccc1C(=O)NC(C)C	–	256 µg/mL (≈ 675 µM)	20.7 µg/mL (≈ 54.7 µM)
CC1(C)C(C=C(Cl)Cl)C1C(=O)OC(C#N)c1cccc(Oc2ccccc2)c1 (stereo not drawn) [ALPHA-CYPERMETHRIN]	–	13.5 µg/mL (≈ 32.4 µM)	2.1 µg/mL (≈ 5.04 µM)
Cc1cccc(C(=O)NC(C)C)c1NC(=O)c1cc(C(F)(F)F)nn1-c1ccccc1Cl	0.2 µM	3.4 µg/mL (≈ 7.31 µM)	0.05 µg/mL (≈ 0.108 µM)
Cc1cccc(C(=O)NC(C)C)c1NC(=O)c1ccc(C(F)(F)F)cc1	–	> 500 µg/mL	16.9 µg/mL (≈ 46.4 µM)
CC(C)NC(=O)c1cccc(Cl)c1NC(=O)c1cc(C(F)(F)F)nn1-c1ncccc1Cl	–	0.4 µg/mL (≈ 0.823 µM)	0.1 µg/mL (≈ 0.206 µM)
Cc1cccc(C(=O)NC(C)C)c1NC(=O)c1cc(C(F)(F)F)nn1-c1ccccc1	–	354 µg/mL (≈ 822 µM)	26 µg/mL (≈ 60.4 µM)
CCn1nc(C(F)(F)F)cc1C(=O)Nc1c(C)cccc1C(=O)NC(C)C	–	158 µg/mL (≈ 413 µM)	34.8 µg/mL (≈ 91 µM)
Cc1cc(Cl)cc(C(=O)NC(C)C)c1NC(=O)c1cc(C(F)(F)F)nn1-c1ncccc1Cl	0.1 µM	0.02 µg/mL (≈ 0.04 µM)	–
Cc1cccc(C(=O)NC(C)C)c1NC(=O)c1cc(C(F)(F)F)nn1-c1cccc(Cl)c1	–	> 500 µg/mL	> 500 µg/mL
Cc1cc(C(F)(F)F)ccc1C(=O)Nc1ccccc1C(=O)NC(C)C	39.3 µM	> 500 µg/mL	27.3 µg/mL (≈ 74.9 µM)
Cc1cccc(C(=O)NC(C)C)c1NC(=O)c1cnc(C(F)(F)F)nc1C	–	102 µg/mL (≈ 269 µM)	11.6 µg/mL (≈ 30.5 µM)
Cc1cccc(C(=O)NC(C)C)c1NC(=O)c1cc(C(F)(F)F)nn1C(C)C	–	36.4 µg/mL (≈ 91.8 µM)	11.1 µg/mL (≈ 28 µM)
